Variants at the floor of the assay were thinned out.

Drawing on the RNAGym collection of RNA variant scans (doi:10.1126/science.aae0568), this text covers yeast fitness for 75 variants.

Sequences and labels used below:
B1: tRNA (parent)
chain: GUUCCGUUGGCGUAAUGGUAACGCGUCUCCCUCCUAAGGAGAAGACUGCGGGUUCGAGUCCCGUACGGAACG

This data set covers variants of B1. Briefly: yeast fitness relative to wild type (ratio to wild type); higher = fitter; tRNA-Arg(CCU), competitive growth, 37 C, YPD. The method, boiled down: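 Amplicons of the tRNA-Arg(CCU) gene were sequenced, 100-nucleotide paired-end, from the start population and from each end population of a pooled yeast competition. The competition, in six parallel replicates, lasted 24 hours in YPD at 37°C. Fitness relative to wild type was calculated from changes in genotype frequencies. Genotypes had to have ≥ 100 starting reads, and estimates < 0.5 were set to 0.5.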
GUUCCGUUGGCGUAAUGGUAACGCGUCUCCCUCCUACGGAGACGACUGCGGGUUCGAGACCCGUACGGGACG: the yeast fitness was at most 0.5. Consider GUUCCGUUGGCGUAAUGGUAACGCGUCUCCCUCCUACGGAGCAGACUGCGGGUUCGAGUCCCGUACGGUACG, for which the yeast fitness came to 0.749. GUUCCGUUGGCGUAAUGGUAACGCGUCUCCCUCCUACGGAGAAGUCUGCGGGUUCGAGUCCCGUACGGAACG: the yeast fitness turned out to be 0.695. With GUUCCGUUGGCGUAAUGGUAACGCGUCUCCCUCCUUAGGAGAAGACUACGGGUUCGAGUCCCGUACGGAACG, the yeast fitness was 0.657.

For GUUCCGUUGGCGUAAUGGUAACGCGUCUCCCUCCUUAGGAGAAGAGUGCGGGUUCGAGUCCCGUACGGUACG, the yeast fitness amounted to 0.538.

Take GUUCCGUUGGCGUAAUGGUAACGCGUCUCCCUCCUACGGAGAAGAGUGCGGGUUCGAGUCCCGUACGGAACG: the yeast fitness stood at 0.947. In the case of GUUCCGUUGGCGUAAUGGUAACGCGUCUCCCUCCUACGGAGAAGACUGCGGGUUCGUGCCCCGUACGGAACG, the yeast fitness was at most 0.5. As to GUUCCGUUGGCGUAAUGGUAACGCGUCUCCCUCCUUAGGAGAAGACUGCGGGUUCGAGUCCCAUACGGAACG, the yeast fitness was determined as 0.672. For the variant GUUCCGUUGGCGUAAUGGUAACGCGUCUCCCUCCUUAGGAGAAGACUGCGGGUUCGAGUCGCGUCCGGAACG, the yeast fitness is at most 0.5. On to GUUCCGUUGGCGUAAUGGUAACGCGUCUCCCUCCUACGGAGAAGACUGCGGGUUCGUGUCCCGUUCGGAACG, for which the yeast fitness was 0.637.

With GUUCCGUUGGCGUAAUGGUAACGCGUCUCCCUCCUUAGGAGAAGACUGCGGGUUAGAGUCCCGUACGGAACG, the yeast fitness was at most 0.5. The same measure for GUUCCGUUGGCGUAAUGGUAACGCGUCUCCCUCCUUAAGAGAAGACUGCGGGUUCGAGUCCCGUACGGAACG: 0.617; for GUUCCGUUGGCGUAAUGGUAACGCGUCUCCCUCCUACGGAGACGACUGCGGGUUCGAGUCCCGUACGGAUCG: 0.622; for GUUCCGUUGGCGUAAUGGUAACGCGUCUCCCUCCUUAGGAGAAGACUGCGGGUUCGAGUCCCGUACGGAUCG: 0.747. Regarding GUUCCGUUGGCGUAAUGGUAACGCGUCUCCCUCCUACGGAGAUGACUGCGGAUUCGAGUCCAGUAAGGAACG, the yeast fitness is at most 0.5. For GUUCCGUUGGCGUAAUGGUAACGCGUCUCCCUCCUUAGGAGAAGACUGCGGGUUCGAGUCCCGUGCGGAACG, the yeast fitness was 0.673. For GUUCCGUUGGCGUAAUGGUAACGCGUCUCCCUCCUUAGCAGAAGACUGCGGGUUCGAGUCCCGUACGGAACG, the yeast fitness came out at 0.669. Regarding GUUCCGUUGGCGUAAUGGUAACGCGUCUCCCUCCUUAGAAGAAGACUGCGGGUUCGAGUCCCGUACGGAACG, the yeast fitness came to 0.657. As to GUUCCGUUGGCGUAAUGGUAACGCGUCUCCCUCCUACGGAGAUGACUGCGGGUUCGAGUCCCGUACGGUACG, the yeast fitness came out at 0.738. Consider GUUCCGUUGGCGUAAUGGUAACGCGUCUCCCUCCUUAGGAGAAGACUGCGGGUUCGAGCCCCGUACGGAACG, for which the yeast fitness is 0.663.

GUUCCGUUGGCGUAAUGGUAACGCGUCUCCCUCCUACGGAGAAGACUGCGGGUUCGAGUCCCGUACGGUACG: the yeast fitness came to 1.03. GUUCCGUUGGCGUAAUGGUAACGCGUCUCCCUCCUACGGAGAAGACUGCGGGUUCGAGUCCCGUACGGCACG: the yeast fitness was 0.865. As to GUUCCGUUGGCGUAAUGGUAACGCGUCUCCCUCCUUAGGAGAAGACUGCGGGUUCGAGUCUCAUAUGGAACG, the yeast fitness is at most 0.5.

GUUCCGUUGGCGUAAUGGUAACGCGUCUCCCUCCUACGGAGAAGUCUGCGGGUUCGAGUCUCGUACGGAACG: the yeast fitness stood at 0.545. To GUUCCGUUGGCGUAAUGGUAACGCGUCUCCCUCCUUAGGAGAAGACUGCGGGUUCGGGUCCCGUACGGAACG belongs 0.582. For GUUCCGUUGGCGUAAUGGUAACGCGUCUCCCUCCUUAGGAGAAGACUGCGGGUUCGCGUCCCGUACGGAACG, the yeast fitness worked out at 0.528.

In the case of GUUCCGUUGGCGUAAUGGUAACGCGUCUCCCUCCUUAGGAGAAGACUGCGGGUUCGUGUCCCGUACGGAACG, the yeast fitness is 0.547. As for GUUCCGUUGGCGUAAUGGUAACGCGUCUCCCUCCUACGGAGAAGACUGCGGGUUCGAGUCCCGUGCGGAACG, the yeast fitness is 0.94. Turning to GUUCCGUUGGCGUAAUGGUAACGCGUCUCCCUCCUUAGGAGAAGACUGCGGGUUCGAGUCUCGUACGGAACG, the yeast fitness was determined as 0.693. Consider GUUCCGUUGGCGUAAUGGUAACGCGUCUCCCUCCUACGGAGCAGACUGCGGGUUCGAGUCCCGUAAGGAACG, for which the yeast fitness came out at 0.547. With GUUCCGUUGGCGUAAUGGUAACGCGUCUCCCUCCUUAGGAGAAGACUGUGGGUUCGACUCCCGUAUGGAACG, the yeast fitness was at most 0.5. For the variant GUUCCGUUGGCGUAAUGGUAACGCGUCUCCCUCCUUAGAAGAAGGCUGCGGGUUCGAGUCCCUUACGGAACG, the yeast fitness amounted to 0.535. As to GUUCCGUUGGCGUAAUGGUAACGCGUCUCCCUCCUACGGAGAUGACUGCGGGUUCGAGUCCCAUACGGAACG, the yeast fitness amounted to 0.666.

Regarding GUUCCGUUGGCGUAAUGGUAACGCGUCUCCCUCCUACGGAGAAGUCUGCGGGUUCGAGUCCCGUACCAAACG, the yeast fitness was at most 0.5. The same measure for GUUCCGUUGGCGUAAUGGUAACGCGUCUCCCUCCUACGGAGACGACUGCGGGUUCGAGUCCCGUCCGGAACG: 0.612; for GUUCCGUUGGCGUAAUGGUAACGCGUCUCCCUCCUACGGAGGAGACUGCGGGUUCGAGUCCCGUACGGAACG: 0.777. The same measure for GUUCCGUUGGCGUAAUGGUAACGCGUCUCCCUCCUACGGAGGAAACUGCGGGUUCGAGUCCCGUACAGAACG: at most 0.5; for GUUCCGUUGGCGUAAUGGUAACGCGUCUCCCUCCUUAGGACAAGACUGCGGGUUCGAGUCCCGUACGGAACG: 0.686. Turning to GUUCCGUUGGCGUAAUGGUAACGCGUCUCCCUCCUUAGGAGAAGACUGCGGGUUCGACUUCCGUACGGAACG, the yeast fitness is at most 0.5. Take GUUCCGUUGGCGUAAUGGUAACGCGUCUCCCUCCUUAGGAGAAGACUGGCGGUUCGAGUCCCGUACGGAACG: the yeast fitness was at most 0.5. Turning to GUUCCGUUGGCGUAAUGGUAACGCGUCUCCCUCCUACGGAGCAGAAUGCGGGUUCGAGUCCCGUACGGACCG, the yeast fitness was at most 0.5.

For the variant GUUCCGUUGGCGUAAUGGUAACGCGUCUCCCUCCUACGGAGAAGACUGCGGGUUCGAGUCCCGUACGGACCG, the yeast fitness was 0.968. GUUCCGUUGGCGUAAUGGUAACGCGUCUCCCUCCUACGGAGAAGACUGCGGGUUCGAGUCCCGUACGGAUCG: the yeast fitness was determined as 0.752. GUUCCGUUGGCGUAAUGGUAACGCGUCUCCCUCCUUAGGAGAAGACUGCGGGUUCGAGUCCUGUACGGAACG: the yeast fitness stood at 0.645.

Consider GUUCCGUUGGCGUAAUGGUAACGCGUCUCCCUCCUUAGGAGAAGACUGCGGGUUCGAGUCCAGUACGGAACG, for which the yeast fitness is 0.611.

With GUUCCGUUGGCGUAAUGGUAACGCGUCUCCCUCCUUAGGAGAAGACUGCGGGUUCGAGUCCUGUUCGGAACG, the yeast fitness was determined as 0.519. As to GUUCCGUUGGCGUAAUGGUAACGCGUCUCCCUCCUUAGGAGAAAACUGCGGGUUCGAGUCCCGUACGGAACG, the yeast fitness came to 0.578. For the variant GUUCCGUUGGCGUAAUGGUAACGCGUCUCCCUCCUUAGGAGAAGACUCGGGGUUCGAGUCCCGUACGGAACG, the yeast fitness is at most 0.5. Regarding GUUCCGUUGGCGUAAUGGUAACGCGUCUCCCUCCUUAGGAGAAGACUGCGGGAUCGAGUCCCGUACGGAACG, the yeast fitness stood at 0.728. Take GUUCCGUUGGCGUAAUGGUAACGCGUCUCCCUCCUUAGGAGAAGACUGCGGGGUCGAGUCCCGUACGGAACG: the yeast fitness was found to be 0.544. In the case of GUUCCGUUGGCGUAAUGGUAACGCGUCUCCCUCCUACGGAGAAGUCUGCGGCUUCGAGUCCCGUACGGAACG, the yeast fitness is at most 0.5. For GUUCCGUUGGCGUAAUGGUAACGCGUCUCCCUCCUUAGGAGAAGAAUGCGGGUUCGAGUCCGGUACGGAACG, the yeast fitness is at most 0.5. On to GUUCCGUUGGCGUAAUGGUAACGCGUCUCCCUCCUUAGGAGAAGACUGCGGGUUCGCGUCCUGUACGGAACG, for which the yeast fitness is 0.627. The same measure for GUUCCGUUGGCGUAAUGGUAACGCGUCUCCCUCCUACGGCGAAGACUGCGGGCUCGAGUCCCGUACGGAACG: 0.526; for GUUCCGUUGGCGUAAUGGUAACGCGUCUCCCUCCUUAGGAGAAGAAUGCGGGUUCGAGUCCCGUACGGAACG: 0.763; for GUUCCGUUGGCGUAAUGGUAACGCGUCUCCCUCCUUAGGAGAAGAUUGCGGGUUCGAGUCCCGUACGGAACG: 0.608. As to GUUCCGUUGGCGUAAUGGUAACGCGUCUCCCUCCUACGGGGAAGACUGCGGCUUCGAGCCCCGUUCGGAACG, the yeast fitness was at most 0.5.

On to GUUCCGUUGGCGUAAUGGUAACGCGUCUCCCUCCUUAGGAGAAGACUGCGGGUUCCAGUCCCGUCCGGAACG, for which the yeast fitness is at most 0.5.

Regarding GUUCCGUUGGCGUAAUGGUAACGCGUCUCCCUCCUUAGGAGAAGACUGCAGGUUCGAGUCUCGUACGGAACG, the yeast fitness was at most 0.5. On to GUUCCGUUGGCGUAAUGGUAACGCGUCUCCCUCCUUAGGAGAAGACGGCGGGUUCGAGUCCCGUACGGAGCG, for which the yeast fitness is at most 0.5. For GUUCCGUUGGCGUAAUGGUAACGCGUCUCCCUCCUACGGAGAAGACUGCGGGUUCGGGUCCCGUACGGAACG, the yeast fitness came out at 0.665.

In the case of GUUCCGUUGGCGUAAUGGUAACGCGUCUCCCUCCUACGGAGAAGACUGCGGGUUCGCGUCCCGUACGGAACG, the yeast fitness stood at 0.543. As to GUUCCGUUGGCGUAAUGGUAACGCGUCUCCCUCCUUAGGAGAAGACUGCGGGUUCCAGUCCCGUACGGAACG, the yeast fitness was determined as 0.563. As to GUUCCGUUGGCGUAAUGGUAACGCGUCUCCCUCCUUAGGAGAAGACUGCGGGUUCAAGUCCCGUACGGAACG, the yeast fitness worked out at 0.574. In the case of GUUCCGUUGGCGUAAUGGUAACGCGUCUCCCUCCUUAGGAGAAGACUGGGGGUCCGAGUCCCGUACGGAACG, the yeast fitness amounted to 0.66. In the case of GUUCCGUUGGCGUAAUGGUAACGCGUCUCCCUCCUACGGAGACGACUGCGGGUUCGAGUCCCGUAAGGAACG, the yeast fitness is at most 0.5. Regarding GUUCCGUUGGCGUAAUGGUAACGCGUCUCCCUCCUUAGGAGAAGACUGCGGCUUCGAGUCCCGUACGGAACG, the yeast fitness was 0.53. In the case of GUUCCGUUGGCGUAAUGGUAACGCGUCUCCCUCCUUAGGAGAAGACUGCGGGUUCGAGUCUCGUAUGGAACG, the yeast fitness was 0.582. For GUUCCGUUGGCGUAAUGGUAACGCGUCUCCCUCCUACGGAGAAGUCUGCGGGUUCGAGUCCCGUACGCAACG, the yeast fitness is at most 0.5. For GUUCCGUUGGCGUAAUGGUAACGCGUCUCCCUCCUUAGGAGAAGACUGCGGGUUCGAGUCCCGUUCAGAGCG, the yeast fitness was at most 0.5. Regarding GUUCCGUUGGCGUAAUGGUAACGCGUCUCCCUCCUUAGGAGAAGACUGCGGGUUCGAGUCCCGUACGCAACG, the yeast fitness was determined as 0.698.

GUUCCGUUGGCGUAAUGGUAACGCGUCUCCCUCCUUAGGAGAAGACUGCGGGUUCGAGUCCCGUACGAAACG: the yeast fitness is 0.642. As to GUUCCGUUGGCGUAAUGGUAACGCGUCUCCCUCCUUAGGAGAAGACUGCGGGUUCGAGUCCCGAACGGAACG, the yeast fitness amounted to 0.535.

Take GUUCCGUUGGCGUAAUGGUAACGCGUCUCCCUCCUUAGGAGAAGACUGCGGGUUCGACUCCCGUUCGGAACG: the yeast fitness is at most 0.5. Take GUUCCGUUGGCGUAAUGGUAACGCGUCUCCCUCCUUAGGAGAAGACUGCGGGUUCGAGUCCCGUACGGUACG: the yeast fitness worked out at 0.623.
